Data reported in ChEMBL document CHEMBL1149171, “Development of orally bioavailable bicyclic pyrazolones as inhibitors of tumor necrosis factor-alpha production” (J Med Chem, 2004).
In brackets after ≈: the same amount, converted by molar mass.

Tested on: not listed separately
Assay: Solubility was determined
Type: ADME, Rattus norvegicus
Settings: not given
Summary of the method: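 Shake-flask method in 50 mM phosphate buffer, pH 7.4, ionic strength 0.15 M, with 24 h equilibration. Supernatant was centrifuged and filtered, diluted with acetonitrile, and quantified by UV-vis against calibration standards in 1:1 acetonitrile/buffer.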

SMILES | solubility
COC[C@H](C)Nc1nccc(-c2c(-c3ccc(F)cc3)c(=O)n3n2CCC3)n1 | 840 µg/mL (≈ 2190 µM)
C[C@H](Nc1nccc(-c2c(-c3ccc(F)cc3)c(=O)n3n2CCC3)n1)C(C)(C)O | 1850 µg/mL (≈ 4650 µM)
O=c1c(-c2ccc(F)cc2)c(-c2ccnc(NCc3ccccc3)n2)n2n1CCC2 | 100 µg/mL (≈ 249 µM)
C[C@H](Nc1nccc(-c2c(-c3ccc(F)cc3)c(=O)n3n2CCC3)n1)c1ccccc1 | 200 µg/mL (≈ 481 µM)
CC[C@H](C)Nc1nccc(-c2c(-c3ccc(F)cc3)c(=O)n3n2CCC3)n1 | 460 µg/mL (≈ 1250 µM)

Tested on: not listed separately
Assay: Oral bioavailability in rat
Type: ADME, organism-based
Settings: in vivo

SMILES | bioavailability
COC[C@H](C)Nc1nccc(-c2c(-c3ccc(F)cc3)c(=O)n3n2CCC3)n1 | 63%
C[C@H](Nc1nccc(-c2c(-c3ccc(F)cc3)c(=O)n3n2CCC3)n1)C(C)(C)O | 25%
O=c1c(-c2ccc(F)cc2)c(-c2ccnc(NCc3ccccc3)n2)n2n1CCC2 | 18%
C[C@H](Nc1nccc(-c2c(-c3ccc(F)cc3)c(=O)n3n2CCC3)n1)c1ccccc1 | 29%
CC[C@H](C)Nc1nccc(-c2c(-c3ccc(F)cc3)c(=O)n3n2CCC3)n1 | 10%

Tested on: not listed separately
Assay: Metabolism was measured as percent loss at 4 hr in rat hepatocytes
Type: ADME, Hepatocyte
Settings: read-out: Metabolism
Summary of the method: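 Plated Sprague-Dawley rat hepatocytes on matrigel at 37 °C, 0.25 µM compound, in triplicate. Samples taken at 0, 2 and 4 h and pooled across compounds after incubation, with internal standard added. Analysis by reverse-phase HPLC/MS/MS. Analyte/internal-standard area ratio at 4 h divided by the 0 h ratio gives percent loss.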

SMILES | metabolised at 4 h
COC[C@H](C)Nc1nccc(-c2c(-c3ccc(F)cc3)c(=O)n3n2CCC3)n1 | < 5%
C[C@H](Nc1nccc(-c2c(-c3ccc(F)cc3)c(=O)n3n2CCC3)n1)C(C)(C)O | 29%
O=c1c(-c2ccc(F)cc2)c(-c2ccnc(NCc3ccccc3)n2)n2n1CCC2 | 46%
C[C@H](Nc1nccc(-c2c(-c3ccc(F)cc3)c(=O)n3n2CCC3)n1)c1ccccc1 | 50%
CC[C@H](C)Nc1nccc(-c2c(-c3ccc(F)cc3)c(=O)n3n2CCC3)n1 | 60%

Molecular target: Cyclin-dependent kinase 1/cyclin B (Homo sapiens) (UniProt P06493+P14635+Q8WWL7+O95067)
Assay: Inhibition of Cyclin-dependent kinase 1-cyclin B at 1 uM
Type: protein-complex assay
Parameters: scale not given: the % may be the effect or the level left
Settings: not given
Summary of the method: (§1)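 Kinase selectivity panel. Each kinase tested with compound at 1 µM and ATP at its K_m, in triplicate. Activity is given as a percentage of control incubations; SD typically 10%.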

SMILES | Activity
COC[C@H](C)Nc1nccc(-c2c(-c3ccc(F)cc3)c(=O)n3n2CCC3)n1 | 96%
C[C@H](Nc1nccc(-c2c(-c3ccc(F)cc3)c(=O)n3n2CCC3)n1)C(C)(C)O | 99%
C[C@H](Nc1nccc(-c2c(-c3ccc(F)cc3)c(=O)n3n2CCC3)n1)c1ccccc1 | 95%

Molecular target: Mitogen-activated protein kinase 1 (Homo sapiens) (UniProt P28482)
Assay: Inhibition of ERK2/MAPK2 kinase at 1 uM
Parameters: scale not given: the % may be the effect or the level left
Settings: not given
Summary of the method: as §1

Chain of Mitogen-activated protein kinase 1 (Homo sapiens) (P28482 whole entry): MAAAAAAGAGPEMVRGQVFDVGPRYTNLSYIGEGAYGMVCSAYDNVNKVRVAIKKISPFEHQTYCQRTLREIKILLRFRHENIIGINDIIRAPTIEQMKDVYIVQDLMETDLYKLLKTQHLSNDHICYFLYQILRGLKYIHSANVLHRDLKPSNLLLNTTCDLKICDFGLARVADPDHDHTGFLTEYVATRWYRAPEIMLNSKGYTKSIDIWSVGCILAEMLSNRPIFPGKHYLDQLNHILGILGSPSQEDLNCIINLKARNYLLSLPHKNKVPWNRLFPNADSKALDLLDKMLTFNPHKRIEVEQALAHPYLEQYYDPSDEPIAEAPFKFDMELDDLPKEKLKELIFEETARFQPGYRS

SMILES | Activity
COC[C@H](C)Nc1nccc(-c2c(-c3ccc(F)cc3)c(=O)n3n2CCC3)n1 | 98%
C[C@H](Nc1nccc(-c2c(-c3ccc(F)cc3)c(=O)n3n2CCC3)n1)C(C)(C)O | 108%
C[C@H](Nc1nccc(-c2c(-c3ccc(F)cc3)c(=O)n3n2CCC3)n1)c1ccccc1 | 80%

Molecular target: Glycogen synthase kinase-3 beta (Homo sapiens) (UniProt P49841)
Assay: Inhibition of Glycogen synthase kinase-3 beta at 1 uM
Parameters: scale not given: the % may be the effect or the level left
Settings: not given
Summary of the method: as §1

Chain of Glycogen synthase kinase-3 beta (Homo sapiens) (P49841 whole entry, looked up): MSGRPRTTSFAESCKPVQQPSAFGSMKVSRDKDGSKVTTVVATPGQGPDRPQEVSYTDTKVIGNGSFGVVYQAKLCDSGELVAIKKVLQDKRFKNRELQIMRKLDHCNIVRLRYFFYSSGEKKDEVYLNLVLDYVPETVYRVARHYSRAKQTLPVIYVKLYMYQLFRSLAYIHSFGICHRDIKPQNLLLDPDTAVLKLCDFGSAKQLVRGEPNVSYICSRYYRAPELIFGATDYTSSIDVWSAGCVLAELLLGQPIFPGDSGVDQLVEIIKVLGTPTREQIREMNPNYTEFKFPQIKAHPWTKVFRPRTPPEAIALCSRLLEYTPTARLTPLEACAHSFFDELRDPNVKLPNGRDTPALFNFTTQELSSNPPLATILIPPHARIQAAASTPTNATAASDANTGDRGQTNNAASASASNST

SMILES | Activity
COC[C@H](C)Nc1nccc(-c2c(-c3ccc(F)cc3)c(=O)n3n2CCC3)n1 | 72%
C[C@H](Nc1nccc(-c2c(-c3ccc(F)cc3)c(=O)n3n2CCC3)n1)C(C)(C)O | 99%
C[C@H](Nc1nccc(-c2c(-c3ccc(F)cc3)c(=O)n3n2CCC3)n1)c1ccccc1 | 101%

Tested on: not listed separately
Assay: Inhibition of MAPK1/IKKB kinase at 1 uM
Parameters: scale not given: the % may be the effect or the level left
Settings: not given
Summary of the method: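 Kinase panel, tested at 1 µM compound with ATP at its K_m, in triplicate. Activity is expressed as a percentage of that in control incubations.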

SMILES | Activity
C[C@H](Nc1nccc(-c2c(-c3ccc(F)cc3)c(=O)n3n2CCC3)n1)C(C)(C)O | 111%

Molecular target: MAP kinase-activated protein kinase 2 (Homo sapiens) (UniProt P49137)
Assay: Inhibition of MAPKAP-K2 kinase at 1 uM
Parameters: scale not given: the % may be the effect or the level left
Settings: not given
Summary of the method: as §1

Chain of MAP kinase-activated protein kinase 2 (Homo sapiens) (P49137 whole entry, looked up): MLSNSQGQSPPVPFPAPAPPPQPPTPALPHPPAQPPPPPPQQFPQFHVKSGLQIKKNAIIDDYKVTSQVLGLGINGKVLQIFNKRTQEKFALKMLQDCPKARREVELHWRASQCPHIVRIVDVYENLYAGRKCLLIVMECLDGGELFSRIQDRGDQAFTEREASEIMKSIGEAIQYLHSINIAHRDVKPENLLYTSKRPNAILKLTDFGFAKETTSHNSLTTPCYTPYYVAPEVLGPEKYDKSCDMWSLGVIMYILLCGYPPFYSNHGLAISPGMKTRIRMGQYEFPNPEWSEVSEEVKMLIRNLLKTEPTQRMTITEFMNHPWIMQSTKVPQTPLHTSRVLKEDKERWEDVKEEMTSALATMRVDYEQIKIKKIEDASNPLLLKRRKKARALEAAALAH

SMILES | Activity
COC[C@H](C)Nc1nccc(-c2c(-c3ccc(F)cc3)c(=O)n3n2CCC3)n1 | 113%
C[C@H](Nc1nccc(-c2c(-c3ccc(F)cc3)c(=O)n3n2CCC3)n1)C(C)(C)O | 112%
C[C@H](Nc1nccc(-c2c(-c3ccc(F)cc3)c(=O)n3n2CCC3)n1)c1ccccc1 | 91%

Molecular target: T1, Dual specificity mitogen-activated protein kinase kinase 4 (Homo sapiens) (UniProt P45985)
T1 sequence (whole entry): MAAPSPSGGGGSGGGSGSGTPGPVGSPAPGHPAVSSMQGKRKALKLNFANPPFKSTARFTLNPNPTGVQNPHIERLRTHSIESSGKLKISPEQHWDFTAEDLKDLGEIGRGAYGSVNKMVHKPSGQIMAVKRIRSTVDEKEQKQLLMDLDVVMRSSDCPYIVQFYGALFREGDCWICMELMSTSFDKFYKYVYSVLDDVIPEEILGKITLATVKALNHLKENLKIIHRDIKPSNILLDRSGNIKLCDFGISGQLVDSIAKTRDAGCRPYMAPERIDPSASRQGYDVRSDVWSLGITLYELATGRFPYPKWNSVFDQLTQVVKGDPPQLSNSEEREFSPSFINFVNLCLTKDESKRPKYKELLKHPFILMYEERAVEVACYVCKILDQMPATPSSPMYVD
Assay: Inhibition of MKK4/SKK1 kinase at 1 uM
Parameters: scale not given: the % may be the effect or the level left
Settings: not given
Summary of the method: as §1

SMILES | Activity
COC[C@H](C)Nc1nccc(-c2c(-c3ccc(F)cc3)c(=O)n3n2CCC3)n1 | 90%
C[C@H](Nc1nccc(-c2c(-c3ccc(F)cc3)c(=O)n3n2CCC3)n1)C(C)(C)O | 117%
C[C@H](Nc1nccc(-c2c(-c3ccc(F)cc3)c(=O)n3n2CCC3)n1)c1ccccc1 | 166%

Molecular target: Mitogen-activated protein kinase 3 (Homo sapiens) (UniProt P27361)
Assay: Inhibition of Mitogen-activated protein kinase 3 at 1 uM
Parameters: scale not given: the % may be the effect or the level left
Settings: not given
Summary of the method: as §1

Chain of Mitogen-activated protein kinase 3 (Homo sapiens) (P27361 whole entry): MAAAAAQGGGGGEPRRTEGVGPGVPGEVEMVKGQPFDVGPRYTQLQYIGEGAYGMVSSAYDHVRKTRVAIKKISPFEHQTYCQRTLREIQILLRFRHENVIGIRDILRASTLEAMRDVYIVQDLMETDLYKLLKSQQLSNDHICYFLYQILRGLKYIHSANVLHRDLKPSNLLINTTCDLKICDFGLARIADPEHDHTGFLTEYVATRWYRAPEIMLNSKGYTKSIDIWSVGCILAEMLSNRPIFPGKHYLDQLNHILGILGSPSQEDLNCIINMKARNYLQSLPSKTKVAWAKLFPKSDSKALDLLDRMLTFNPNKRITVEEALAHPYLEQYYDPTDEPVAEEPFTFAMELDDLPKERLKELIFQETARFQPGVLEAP

SMILES | Activity
C[C@H](Nc1nccc(-c2c(-c3ccc(F)cc3)c(=O)n3n2CCC3)n1)c1ccccc1 | 82%

Molecular target: Mitogen-activated protein kinase 3 (Homo sapiens) (UniProt P27361)
Assay: Inhibition of Mitogen-activated protein kinase 3 kinase at 1 uM
Parameters: scale not given: the % may be the effect or the level left
Settings: not given
Summary of the method: as §1

SMILES | Activity
COC[C@H](C)Nc1nccc(-c2c(-c3ccc(F)cc3)c(=O)n3n2CCC3)n1 | 96%
C[C@H](Nc1nccc(-c2c(-c3ccc(F)cc3)c(=O)n3n2CCC3)n1)C(C)(C)O | 9%

Molecular target: MAP kinase p38 (Homo sapiens, UniProt O15264+Q15759+Q16539+P53778)
Assay: Inhibition of human Mitogen-activated protein kinase p38
Type: protein assay
Settings: not given

SMILES | IC50
COC[C@H](C)Nc1nccc(-c2c(-c3ccc(F)cc3)c(=O)n3n2CCC3)n1 | 27 nM
C[C@H](Nc1nccc(-c2c(-c3ccc(F)cc3)c(=O)n3n2CCC3)n1)C(C)(C)O | 54 nM
C[C@H](Nc1nccc(-c2c(-c3ccc(F)cc3)c(=O)n3n2CCC3)n1)c1ccccc1 | 8 nM

Molecular target: RAC-alpha serine/threonine-protein kinase (Homo sapiens) (UniProt P31749)
Assay: Inhibition of Protein kinase B alpha (Akt) at 1 uM
Parameters: scale not given: the % may be the effect or the level left
Settings: not given
Summary of the method: as §1

Chain of RAC-alpha serine/threonine-protein kinase (Homo sapiens) (P31749 whole entry): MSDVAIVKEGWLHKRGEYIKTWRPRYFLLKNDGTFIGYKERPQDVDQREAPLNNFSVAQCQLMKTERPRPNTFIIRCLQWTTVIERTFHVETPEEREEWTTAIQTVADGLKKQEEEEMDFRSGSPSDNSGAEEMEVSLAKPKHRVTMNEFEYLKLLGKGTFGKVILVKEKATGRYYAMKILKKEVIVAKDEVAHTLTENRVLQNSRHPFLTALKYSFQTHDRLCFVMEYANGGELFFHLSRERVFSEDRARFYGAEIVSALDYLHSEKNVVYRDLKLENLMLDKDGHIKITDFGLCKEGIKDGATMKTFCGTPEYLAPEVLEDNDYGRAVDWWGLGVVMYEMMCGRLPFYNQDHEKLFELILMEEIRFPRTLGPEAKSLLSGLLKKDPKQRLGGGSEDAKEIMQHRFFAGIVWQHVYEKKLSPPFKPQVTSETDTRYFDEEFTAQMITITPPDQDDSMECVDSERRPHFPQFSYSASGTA

SMILES | Activity
COC[C@H](C)Nc1nccc(-c2c(-c3ccc(F)cc3)c(=O)n3n2CCC3)n1 | 89%
C[C@H](Nc1nccc(-c2c(-c3ccc(F)cc3)c(=O)n3n2CCC3)n1)C(C)(C)O | 119%
C[C@H](Nc1nccc(-c2c(-c3ccc(F)cc3)c(=O)n3n2CCC3)n1)c1ccccc1 | 98%

Molecular target: RAF proto-oncogene serine/threonine-protein kinase (Homo sapiens) (UniProt P04049)
Assay: Inhibition of RAF proto-oncogene serine/threonine-protein kinase at 1 uM
Parameters: scale not given: the % may be the effect or the level left
Settings: not given
Summary of the method: as §1

Chain of RAF proto-oncogene serine/threonine-protein kinase (Homo sapiens) (P04049 whole entry): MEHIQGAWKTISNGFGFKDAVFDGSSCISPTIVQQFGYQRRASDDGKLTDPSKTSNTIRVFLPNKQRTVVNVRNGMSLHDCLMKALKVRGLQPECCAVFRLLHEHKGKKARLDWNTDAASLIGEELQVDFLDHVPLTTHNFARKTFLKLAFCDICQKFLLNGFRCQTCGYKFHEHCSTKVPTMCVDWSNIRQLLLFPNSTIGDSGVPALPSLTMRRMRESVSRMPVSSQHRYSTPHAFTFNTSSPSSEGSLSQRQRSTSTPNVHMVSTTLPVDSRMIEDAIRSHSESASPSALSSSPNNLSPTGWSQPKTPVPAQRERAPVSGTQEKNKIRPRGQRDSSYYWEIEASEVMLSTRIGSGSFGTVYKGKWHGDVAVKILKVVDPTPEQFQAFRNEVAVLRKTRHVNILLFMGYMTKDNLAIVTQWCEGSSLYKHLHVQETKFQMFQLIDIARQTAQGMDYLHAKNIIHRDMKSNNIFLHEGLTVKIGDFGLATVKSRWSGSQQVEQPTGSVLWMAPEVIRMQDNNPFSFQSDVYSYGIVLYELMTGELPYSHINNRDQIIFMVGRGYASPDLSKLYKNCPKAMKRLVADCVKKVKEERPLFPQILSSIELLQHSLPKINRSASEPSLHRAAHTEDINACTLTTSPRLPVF

SMILES | Activity
COC[C@H](C)Nc1nccc(-c2c(-c3ccc(F)cc3)c(=O)n3n2CCC3)n1 | 55%
C[C@H](Nc1nccc(-c2c(-c3ccc(F)cc3)c(=O)n3n2CCC3)n1)C(C)(C)O | 91%
C[C@H](Nc1nccc(-c2c(-c3ccc(F)cc3)c(=O)n3n2CCC3)n1)c1ccccc1 | 61%

Molecular target: Mitogen-activated protein kinase 9 (Homo sapiens) (UniProt P45984)
Assay: Inhibition of c-Jun N-terminal kinase 2-alpha 2 at 1 uM
Parameters: scale not given: the % may be the effect or the level left
Settings: not given
Summary of the method: as §1

Chain of Mitogen-activated protein kinase 9 (Homo sapiens) (P45984 whole entry, looked up): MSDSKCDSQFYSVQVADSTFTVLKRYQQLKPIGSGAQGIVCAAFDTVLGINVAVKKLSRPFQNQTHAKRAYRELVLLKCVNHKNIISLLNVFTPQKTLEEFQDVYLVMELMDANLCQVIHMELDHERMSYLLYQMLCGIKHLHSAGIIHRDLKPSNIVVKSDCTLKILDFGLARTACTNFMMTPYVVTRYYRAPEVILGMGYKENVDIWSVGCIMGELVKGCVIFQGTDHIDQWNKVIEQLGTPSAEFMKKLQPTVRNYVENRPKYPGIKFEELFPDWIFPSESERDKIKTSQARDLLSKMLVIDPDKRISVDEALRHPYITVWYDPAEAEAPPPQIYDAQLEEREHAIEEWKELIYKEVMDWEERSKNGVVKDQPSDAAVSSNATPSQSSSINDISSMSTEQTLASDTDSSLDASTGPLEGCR

SMILES | Activity
COC[C@H](C)Nc1nccc(-c2c(-c3ccc(F)cc3)c(=O)n3n2CCC3)n1 | 8%
C[C@H](Nc1nccc(-c2c(-c3ccc(F)cc3)c(=O)n3n2CCC3)n1)C(C)(C)O | 73%
C[C@H](Nc1nccc(-c2c(-c3ccc(F)cc3)c(=O)n3n2CCC3)n1)c1ccccc1 | 8%

Molecular target: Mitogen-activated protein kinase 10 (Homo sapiens) (UniProt P53779)
Assay: Inhibition of c-Jun N-terminal kinase 3 at 1 uM
Parameters: scale not given: the % may be the effect or the level left
Settings: not given
Summary of the method: as §1

Chain of Mitogen-activated protein kinase 10 (Homo sapiens) (P53779 whole entry): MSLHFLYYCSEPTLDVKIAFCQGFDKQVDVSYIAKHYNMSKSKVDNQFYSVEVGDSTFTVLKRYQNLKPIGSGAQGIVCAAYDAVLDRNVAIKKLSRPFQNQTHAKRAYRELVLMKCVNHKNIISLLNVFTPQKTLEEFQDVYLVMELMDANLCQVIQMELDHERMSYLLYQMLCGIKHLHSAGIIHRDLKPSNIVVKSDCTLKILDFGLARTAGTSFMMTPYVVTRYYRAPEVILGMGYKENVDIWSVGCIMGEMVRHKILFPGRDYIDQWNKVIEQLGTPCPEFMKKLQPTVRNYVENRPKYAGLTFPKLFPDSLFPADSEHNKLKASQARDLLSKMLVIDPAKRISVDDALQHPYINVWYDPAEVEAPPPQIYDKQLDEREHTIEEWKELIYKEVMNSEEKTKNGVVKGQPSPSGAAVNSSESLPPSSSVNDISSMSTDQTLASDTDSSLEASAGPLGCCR

SMILES | Activity
COC[C@H](C)Nc1nccc(-c2c(-c3ccc(F)cc3)c(=O)n3n2CCC3)n1 | 5%
C[C@H](Nc1nccc(-c2c(-c3ccc(F)cc3)c(=O)n3n2CCC3)n1)C(C)(C)O | 36%
C[C@H](Nc1nccc(-c2c(-c3ccc(F)cc3)c(=O)n3n2CCC3)n1)c1ccccc1 | 4%

Molecular target: Mitogen-activated protein kinase 8 (Homo sapiens) (UniProt P45983)
Assay: Inhibition of c-Jun N-terminal kinase 1-alpha 1 at 1 uM
Parameters: scale not given: the % may be the effect or the level left
Settings: not given
Summary of the method: as §1

Chain of Mitogen-activated protein kinase 8 (Homo sapiens) (P45983 whole entry): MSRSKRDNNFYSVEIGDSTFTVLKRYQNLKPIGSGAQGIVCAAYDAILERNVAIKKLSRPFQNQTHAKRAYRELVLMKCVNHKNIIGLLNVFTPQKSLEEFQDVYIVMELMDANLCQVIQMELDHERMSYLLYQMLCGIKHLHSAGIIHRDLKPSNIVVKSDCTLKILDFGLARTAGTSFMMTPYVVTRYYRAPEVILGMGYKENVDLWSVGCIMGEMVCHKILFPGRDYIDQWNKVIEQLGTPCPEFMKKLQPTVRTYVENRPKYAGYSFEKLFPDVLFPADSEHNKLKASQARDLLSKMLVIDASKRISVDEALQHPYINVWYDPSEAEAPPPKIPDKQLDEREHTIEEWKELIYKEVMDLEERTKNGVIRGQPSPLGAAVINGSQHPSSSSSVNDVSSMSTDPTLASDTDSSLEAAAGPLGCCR

SMILES | Activity
COC[C@H](C)Nc1nccc(-c2c(-c3ccc(F)cc3)c(=O)n3n2CCC3)n1 | 65%
C[C@H](Nc1nccc(-c2c(-c3ccc(F)cc3)c(=O)n3n2CCC3)n1)C(C)(C)O | 105%
C[C@H](Nc1nccc(-c2c(-c3ccc(F)cc3)c(=O)n3n2CCC3)n1)c1ccccc1 | 52%

Molecular target: Tyrosine-protein kinase Lck (Homo sapiens) (UniProt P06239)
Assay: Inhibition of p56 Lck tyrosine kinase at 1 uM
Parameters: scale not given: the % may be the effect or the level left
Settings: not given
Summary of the method: as §1

Chain of Tyrosine-protein kinase Lck (Homo sapiens) (P06239 2-509 limits assumed): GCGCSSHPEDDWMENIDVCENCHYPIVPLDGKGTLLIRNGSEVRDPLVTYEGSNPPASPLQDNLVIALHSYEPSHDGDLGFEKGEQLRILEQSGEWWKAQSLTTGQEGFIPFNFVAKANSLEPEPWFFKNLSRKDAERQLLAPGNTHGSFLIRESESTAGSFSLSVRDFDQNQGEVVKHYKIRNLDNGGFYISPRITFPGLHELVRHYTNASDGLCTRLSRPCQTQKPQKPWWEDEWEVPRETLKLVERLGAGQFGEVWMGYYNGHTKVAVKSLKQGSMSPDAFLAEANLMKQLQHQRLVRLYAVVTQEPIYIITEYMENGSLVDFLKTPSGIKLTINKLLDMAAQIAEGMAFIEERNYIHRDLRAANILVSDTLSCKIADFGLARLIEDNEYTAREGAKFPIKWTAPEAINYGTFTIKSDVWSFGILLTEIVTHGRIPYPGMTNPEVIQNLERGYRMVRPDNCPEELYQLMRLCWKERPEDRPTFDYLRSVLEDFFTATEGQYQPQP

SMILES | Activity
C[C@H](Nc1nccc(-c2c(-c3ccc(F)cc3)c(=O)n3n2CCC3)n1)C(C)(C)O | 141%
C[C@H](Nc1nccc(-c2c(-c3ccc(F)cc3)c(=O)n3n2CCC3)n1)c1ccccc1 | 161%

Molecular target: Cyclin-dependent kinase 2/cyclin A (Homo sapiens) (UniProt P24941+P20248+P78396)
Assay: Inhibition of Cyclin-dependent kinase 2-cyclin A at 1 uM
Type: protein-complex assay
Parameters: scale not given: the % may be the effect or the level left
Settings: not given
Summary of the method: as §1

SMILES | Activity
COC[C@H](C)Nc1nccc(-c2c(-c3ccc(F)cc3)c(=O)n3n2CCC3)n1 | 108%
C[C@H](Nc1nccc(-c2c(-c3ccc(F)cc3)c(=O)n3n2CCC3)n1)C(C)(C)O | 101%
C[C@H](Nc1nccc(-c2c(-c3ccc(F)cc3)c(=O)n3n2CCC3)n1)c1ccccc1 | 117%

Molecular target: Dual specificity mitogen-activated protein kinase kinase 1 (MEK1, MAP2K1) (Homo sapiens) (UniProt Q02750)
Assay: Inhibition of Dual specificity mitogen activated protein kinase kinase 1 at 1 uM
Parameters: scale not given: the % may be the effect or the level left
Settings: not given

Chain of Dual specificity mitogen-activated protein kinase kinase 1 (MEK1, MAP2K1) (Homo sapiens) (Q02750 whole entry, looked up): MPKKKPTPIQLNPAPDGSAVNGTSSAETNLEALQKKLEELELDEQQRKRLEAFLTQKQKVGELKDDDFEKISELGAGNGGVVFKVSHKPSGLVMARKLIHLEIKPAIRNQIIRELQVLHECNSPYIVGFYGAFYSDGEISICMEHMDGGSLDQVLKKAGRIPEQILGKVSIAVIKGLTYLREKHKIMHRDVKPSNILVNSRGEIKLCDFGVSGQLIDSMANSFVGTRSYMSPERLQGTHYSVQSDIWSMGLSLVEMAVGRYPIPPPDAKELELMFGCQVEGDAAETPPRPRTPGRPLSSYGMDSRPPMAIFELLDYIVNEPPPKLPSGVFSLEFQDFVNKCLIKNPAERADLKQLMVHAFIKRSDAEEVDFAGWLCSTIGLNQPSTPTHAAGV

SMILES | Activity
COC[C@H](C)Nc1nccc(-c2c(-c3ccc(F)cc3)c(=O)n3n2CCC3)n1 | 102%
C[C@H](Nc1nccc(-c2c(-c3ccc(F)cc3)c(=O)n3n2CCC3)n1)C(C)(C)O | 95%
C[C@H](Nc1nccc(-c2c(-c3ccc(F)cc3)c(=O)n3n2CCC3)n1)c1ccccc1 | 99%
